Measurements from ChEMBL document CHEMBL1287651, “Synthesis and in vitro antibacterial activity of fluoroquinolone derivatives containing 3-(N'-alkoxycarbamimidoyl)-4-(alkoxyimino) pyrrolidines” (2010).
In brackets after ≈: the same amount, converted by molar mass.

Assays:
Assay type in all cases: functional
[1] = tested on: Staphylococcus epidermidis; assay: Antibacterial activity against methicillin-sensitive Staphylococcus epidermidis 09-3 after 18 to 24 hrs by twofold serial dilution method
Summary of the method: (§1)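 Standard twofold serial agar dilution method on agar media for MIC determination. Screened against representative Gram-positive and Gram-negative strains. Levofloxacin and GMFX served as control drugs.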

Pseudomonas aeruginosa [2] = assay: Antibacterial activity against Pseudomonas aeruginosa ATCC 27853 after 18 to 24 hrs by twofold serial dilution method
Summary of the method: (§2)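 MIC determined by the standard twofold serial dilution method on agar media, screening against Gram-positive and Gram-negative strains. Levofloxacin and gemifloxacin were run alongside as reference drugs.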

Klebsiella pneumoniae [3] = assay: Antibacterial activity against Klebsiella pneumoniae 09-21 after 18 to 24 hrs by twofold serial dilution method; summary of the method: as §2
Enterococcus faecium [4] = assay: Antibacterial activity against Enterococcus faecium 08-2 after 18 to 24 hrs by twofold serial dilution method; summary of the method: as §2
Escherichia coli [5] = assay: Antibacterial activity against Escherichia coli ATCC 25922 after 18 to 24 hrs by twofold serial dilution method; summary of the method: as §2
[6] = tested on: Staphylococcus epidermidis; assay: Antibacterial activity against methicillin-sensitive Staphylococcus epidermidis 09-6 after 18 to 24 hrs by twofold serial dilution method; summary of the method: as §1
[7] = tested on: Staphylococcus epidermidis; assay: Antibacterial activity against methicillin-resistant Staphylococcus epidermidis 09-2 after 18 to 24 hrs by twofold serial dilution method; summary of the method: as §1
Pseudomonas aeruginosa [8] = assay: Antibacterial activity against Pseudomonas aeruginosa 09-35 after 18 to 24 hrs by twofold serial dilution method; summary of the method: as §2
Streptococcus pneumoniae [9] = assay: Antibacterial activity against Streptococcus pneumoniae 08-2 after 18 to 24 hrs by twofold serial dilution method; summary of the method: as §2
Staphylococcus aureus [10] = assay: Antibacterial activity against methicillin-sensitive Staphylococcus aureus 08-2 after 18 to 24 hrs by twofold serial dilution method; summary of the method: as §1
Klebsiella pneumoniae [11] = assay: Antibacterial activity against Klebsiella pneumoniae 09-22 after 18 to 24 hrs by twofold serial dilution method; summary of the method: as §2
Escherichia coli [12] = assay: Antibacterial activity against Escherichia coli 08-21 after 18 to 24 hrs by twofold serial dilution method; summary of the method: as §2
Staphylococcus aureus [13] = assay: Antibacterial activity against methicillin-resistant Staphylococcus aureus 08-1 after 18 to 24 hrs by twofold serial dilution method; summary of the method: as §1
Escherichia coli [14] = assay: Antibacterial activity against Escherichia coli 08-22 after 18 to 24 hrs by twofold serial dilution method; summary of the method: as §2
Pseudomonas aeruginosa [15] = assay: Antibacterial activity against Pseudomonas aeruginosa 09-32 after 18 to 24 hrs by twofold serial dilution method; summary of the method: as §2
[16] = tested on: Staphylococcus epidermidis; assay: Antibacterial activity against methicillin-resistant Staphylococcus epidermidis 09-4 after 18 to 24 hrs by twofold serial dilution method; summary of the method: as §1
Pseudomonas aeruginosa [17] = assay: Antibacterial activity against Pseudomonas aeruginosa 09-34 after 18 to 24 hrs by twofold serial dilution method; summary of the method: as §2
Enterococcus faecium [18] = assay: Antibacterial activity against Enterococcus faecium 08-7 after 18 to 24 hrs by twofold serial dilution method; summary of the method: as §2
Enterococcus faecalis [19] = assay: Antibacterial activity against Enterococcus faecalis 08-10 after 18 to 24 hrs by twofold serial dilution method; summary of the method: as §2
Klebsiella pneumoniae [20] = assay: Antibacterial activity against Klebsiella pneumoniae 09-23 after 18 to 24 hrs by twofold serial dilution method; summary of the method: as §2
[21] = tested on: Staphylococcus epidermidis; assay: Antibacterial activity against methicillin-resistant Staphylococcus epidermidis 09-3 after 18 to 24 hrs by twofold serial dilution method; summary of the method: as §1
Pseudomonas aeruginosa [22] = assay: Antibacterial activity against Pseudomonas aeruginosa 09-33 after 18 to 24 hrs by twofold serial dilution method; summary of the method: as §2
Streptococcus pneumoniae [23] = assay: Antibacterial activity against Streptococcus pneumoniae 08-4 after 18 to 24 hrs by twofold serial dilution method; summary of the method: as §2
Enterococcus faecalis [24] = assay: Antibacterial activity against Enterococcus faecalis 08-12 after 18 to 24 hrs by twofold serial dilution method; summary of the method: as §2
Staphylococcus aureus [25] = assay: Antibacterial activity against Staphylococcus aureus ATCC […] after 18 to 24 hrs by twofold serial dilution method; summary of the method: as §2

Structure (SMILES) | MIC [1] [µg/mL] | MIC (Pseudomonas aeruginosa [2]) [µg/mL] | MIC (Klebsiella pneumoniae [3]) [µg/mL] | MIC (Enterococcus faecium [4]) [µg/mL] | MIC (Escherichia coli [5]) [µg/mL] | MIC [6] [µg/mL] | MIC [7] [µg/mL] | MIC (Pseudomonas aeruginosa [8]) [µg/mL] | MIC (Streptococcus pneumoniae [9]) [µg/mL] | MIC (Staphylococcus aureus [10]) [µg/mL] | MIC (Klebsiella pneumoniae [11]) [µg/mL] | MIC (Escherichia coli [12]) [µg/mL] | MIC (Staphylococcus aureus [13]) [µg/mL] | MIC (Escherichia coli [14]) [µg/mL] | MIC (Pseudomonas aeruginosa [15]) [µg/mL] | MIC [16] [µg/mL] | MIC (Pseudomonas aeruginosa [17]) [µg/mL] | MIC (Enterococcus faecium [18]) [µg/mL] | MIC (Enterococcus faecalis [19]) [µg/mL] | MIC (Klebsiella pneumoniae [20]) [µg/mL] | other results
CCO/N=C(/N)C1CN(c2c(F)cc3c(=O)c(C(=O)O)cn(C4CC4)c3c2OC)C/C1=N\OC (stereo not given) | 0.25 (≈ 0.526 µM) | 128 (≈ 269 µM) | > 128 | > 128 | 128 (≈ 269 µM) | 0.25 (≈ 0.526 µM) | 0.5 (≈ 1.05 µM) | > 128 | 32 (≈ 67.3 µM) | 0.25 (≈ 0.526 µM) | 8 (≈ 16.8 µM) | > 128 | 0.25 (≈ 0.526 µM) | > 128 | > 128 | 0.125 (≈ 0.263 µM) | > 128 | > 128 | > 128 | > 128 | MIC [21]: 0.125 µg/mL (≈ 0.263 µM); MIC (Pseudomonas aeruginosa [22]): > 128 µg/mL; MIC (Streptococcus pneumoniae [23]): 2 µg/mL (≈ 4.21 µM); MIC (Enterococcus faecalis [24]): 128 µg/mL (≈ 269 µM); MIC (Staphylococcus aureus [25]): 0.25 µg/mL (≈ 0.526 µM)
CCO/N=C1\CN(c2c(F)cc3c(=O)c(C(=O)O)cn(C4CC4)c3c2OC)CC1/C(N)=N\OCC (stereo not given) | 0.5 (≈ 1.02 µM) | 16 (≈ 32.7 µM) | 64 (≈ 131 µM) | 64 (≈ 131 µM) | 16 (≈ 32.7 µM) | 0.5 (≈ 1.02 µM) | 0.5 (≈ 1.02 µM) | 64 (≈ 131 µM) | 64 (≈ 131 µM) | 64 (≈ 131 µM) | 32 (≈ 65.4 µM) | 64 (≈ 131 µM) | 64 (≈ 131 µM) | 64 (≈ 131 µM) | 64 (≈ 131 µM) | 1 (≈ 2.04 µM) | 64 (≈ 131 µM) | 64 (≈ 131 µM) | 64 (≈ 131 µM) | 64 (≈ 131 µM) | MIC [21]: 1 µg/mL (≈ 2.04 µM); MIC (Pseudomonas aeruginosa [22]): 64 µg/mL (≈ 131 µM); MIC (Streptococcus pneumoniae [23]): 1 µg/mL (≈ 2.04 µM); MIC (Enterococcus faecalis [24]): 64 µg/mL (≈ 131 µM); MIC (Staphylococcus aureus [25]): 0.5 µg/mL (≈ 1.02 µM)
CO/N=C1\CN(c2c(F)cc3c(=O)c(C(=O)O)cn(C4CC4)c3c2OC(F)F)CC1/C(N)=N\O (stereo not given) | 0.25 (≈ 0.517 µM) | 128 (≈ 265 µM) | > 128 | > 128 | 128 (≈ 265 µM) | 0.25 (≈ 0.517 µM) | 4 (≈ 8.27 µM) | > 128 | 4 (≈ 8.27 µM) | 0.25 (≈ 0.517 µM) | 64 (≈ 132 µM) | > 128 | 0.125 (≈ 0.259 µM) | > 128 | > 128 | 0.5 (≈ 1.03 µM) | > 128 | > 128 | > 128 | > 128 | MIC [21]: 0.25 µg/mL (≈ 0.517 µM); MIC (Pseudomonas aeruginosa [22]): > 128 µg/mL; MIC (Streptococcus pneumoniae [23]): 4 µg/mL (≈ 8.27 µM); MIC (Enterococcus faecalis [24]): > 128 µg/mL; MIC (Staphylococcus aureus [25]): 0.125 µg/mL (≈ 0.259 µM)
CCO/N=C1\CN(c2c(F)cc3c(=O)c(C(=O)O)cn(C4CC4)c3c2OC(F)F)CC1/C(N)=N\O (stereo not given) | 1 (≈ 2.01 µM) | 128 (≈ 257 µM) | > 128 | > 128 | 128 (≈ 257 µM) | 0.25 (≈ 0.503 µM) | 1 (≈ 2.01 µM) | 128 (≈ 257 µM) | 8 (≈ 16.1 µM) | 1 (≈ 2.01 µM) | 8 (≈ 16.1 µM) | > 128 | 0.25 (≈ 0.503 µM) | > 128 | 128 (≈ 257 µM) | 1 (≈ 2.01 µM) | > 128 | > 128 | > 128 | > 128 | MIC [21]: 1 µg/mL (≈ 2.01 µM); MIC (Pseudomonas aeruginosa [22]): > 128 µg/mL; MIC (Streptococcus pneumoniae [23]): 8 µg/mL (≈ 16.1 µM); MIC (Enterococcus faecalis [24]): > 128 µg/mL; MIC (Staphylococcus aureus [25]): 0.5 µg/mL (≈ 1.01 µM)
CCO/N=C1\CN(c2c(F)cc3c(=O)c(C(=O)O)cn(C4CC4)c3c2OC(F)F)CC1/C(N)=N\OC (stereo not given) | 0.125 (≈ 0.244 µM) | 8 (≈ 15.6 µM) | 32 (≈ 62.6 µM) | 64 (≈ 125 µM) | 16 (≈ 31.3 µM) | 0.25 (≈ 0.489 µM) | 64 (≈ 125 µM) | 64 (≈ 125 µM) | 64 (≈ 125 µM) | 0.25 (≈ 0.489 µM) | 32 (≈ 62.6 µM) | 64 (≈ 125 µM) | 0.25 (≈ 0.489 µM) | 64 (≈ 125 µM) | 64 (≈ 125 µM) | 0.25 (≈ 0.489 µM) | 64 (≈ 125 µM) | 64 (≈ 125 µM) | 32 (≈ 62.6 µM) | 32 (≈ 62.6 µM) | MIC [21]: 0.25 µg/mL (≈ 0.489 µM); MIC (Pseudomonas aeruginosa [22]): 64 µg/mL (≈ 125 µM); MIC (Streptococcus pneumoniae [23]): 64 µg/mL (≈ 125 µM); MIC (Enterococcus faecalis [24]): 32 µg/mL (≈ 62.6 µM); MIC (Staphylococcus aureus [25]): 0.125 µg/mL (≈ 0.244 µM)
